From ChEMBL document CHEMBL1154414, “In vitro and in vivo activities of T-705 against arenavirus and bunyavirus infections” (Antimicrob Agents Chemother, 2007)
Activity calls are given as the source filed them. The calls are words filed in the database; no cut-off is given here.

Key:
Junin virus = experiment: Antiviral activity against Junin virus Candid-1 assessed as reduction of 1 log10 unit viral titer yields after 7 to 8 days; format: functional; conditions: Mammarenavirus juninense
Punta Toro virus [1] = experiment: Antiviral activity against 500 PFU Punta Toro virus Adames infected C57BL/6 mouse assessed as mean viral titer per 0.1 g of liver at 100 mg/kg, po administered 4 hrs before viral challenge measured on day 4 of viral infection; format: functional
How it was run: (§1)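 Mice were infected subcutaneously with PTV and dosed by oral gavage twice daily; 5 per group (10 placebo) were killed on day 3 or 4. Liver homogenate or serum was serially diluted onto triplicate LLC-MK2 monolayers, and CPE was read 6–8 days later. 50% endpoints gave log10 CCID50 per 0.1 g liver or 0.1 ml serum. Detection range was 2.8–9.5; undetectable samples were assigned <2.8.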

Rift Valley fever virus = experiment: Antiviral activity against Rift Valley fever virus MP-12 assessed as reduction of 1 log10 unit viral titer yields after 3 to 5 days; format: functional
Punta Toro virus [2] = experiment: Antiviral activity against Punta Toro virus Adames infected Syrian golden hamster assessed as mean viral titer per 0.1 g of liver at 15 mg/kg, po twice daily administered 4 hrs before viral challenge measured on day 4 of viral infection; format: functional
Punta Toro virus [3] = experiment: Antiviral activity against 500 PFU Punta Toro virus Adames infected C57BL/6 mouse assessed as mean serum ALT levels at 10 mg/kg, po twice daily administered 4 hrs before viral challenge measured on day 3 of viral infection; format: functional
How it was run: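 Subcutaneous PTV infection was followed by oral gavage twice daily with drug suspended in 0.4% CMC. Serum was collected from 5 sacrificed mice per group (10 placebo) on day 3 or 4. ALT activity was measured by kinetic assay, and sham-infected mice set the baselines.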

Pichinde virus [4] = experiment: Antiviral activity against Pichinde virus An 4763 infected Syrian golden hamster assessed as mean viral titer per 0.1 mL of serum at 15 mg/kg, po twice daily for 7 days administered 4 hrs before viral-challenge measured on day 7 of viral infection; format: functional
Punta Toro virus [5] = experiment: Antiviral activity against 500 PFU Punta Toro virus Adames infected C57BL/6 mouse assessed as animals with detectable virus level in liver at 200 mg/kg, po twice daily administered 4 hrs before viral challenge measured on day 4 of viral infection; format: functional
How it was run: (§2)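 T-705 was suspended in 0.4% carboxymethylcellulose and given by oral gavage twice daily. Mice were infected subcutaneously with PTV. Five mice per group (10 placebo) were sacrificed on day 3 or 4. Liver homogenate or serum was serially diluted onto triplicate LLC-MK2 monolayers, and CPE was read at 6–8 days. The detection limit was 2.8 log10 CCID50 per 0.1 g liver or 0.1 ml serum.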

Pichinde virus [6] = experiment: Antiviral activity against Pichinde virus An 4763 infected Syrian golden hamster assessed as mean viral titer per 0.1 g of liver at 15 mg/kg, po twice daily for 7 days administered 4 hrs before viral-challenge measured on day 7 of viral infection; format: functional
Punta Toro virus [7] = experiment: Antiviral activity against 500 PFU Punta Toro virus Adames infected C57BL/6 mouse assessed as animals with detectable virus level in liver at 50 mg/kg, po twice daily administered 4 hrs before viral challenge measured on day 4 of viral infection; format: functional; how it was run: as §2
Punta Toro virus [8] = experiment: Antiviral activity against 500 PFU Punta Toro virus Adames infected C57BL/6 mouse assessed as mean viral titer per 0.1 mL of serum at 50 mg/kg, po twice daily administered 4 hrs before viral challenge measured on day 4 of viral infection; format: functional; how it was run: as §1
Punta Toro virus [9] = experiment: Antiviral activity against 500 PFU Punta Toro virus Adames infected C57BL/6 mouse assessed as mean serum ALT levels at 25 mg/kg, po twice daily administered 4 hrs before viral challenge measured on day 4 of viral infection; format: functional
How it was run: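 C57BL/6 mice received subcutaneous PTV, then oral gavage twice daily for 5–7 days. T-705 was given in 0.4% CMC and ribavirin in saline. Five mice per group (10 placebo) were killed on day 3 or 4, and serum was collected. ALT activity was measured by kinetic assay. Three sham-infected mice set baselines.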

[10] = test system: Respiratory syncytial virus; experiment: Antiviral activity against Respiratory syncytial virus; format: functional, organism-based; conditions: human respiratory syncytial virus
Punta Toro virus [11] = experiment: Antiviral activity against 500 PFU Punta Toro virus Adames infected C57BL/6 mouse assessed as animals with detectable virus level in serum at 100 mg/kg, po twice daily administered 4 hrs before viral challenge measured on day 4 of viral infection; format: functional; how it was run: as §2
Punta Toro virus [12] = experiment: Antiviral activity against Punta Toro virus Adames infected Syrian golden hamster assessed as animals with detectable virus level in serum at 15 mg/kg, po twice daily administered 4 hrs before viral challenge measured on day 4 of viral infection; format: functional
Punta Toro virus [13] = experiment: Antiviral activity against Punta Toro virus Adames infected Syrian golden hamster assessed as animals with detectable virus level in liver at 15 mg/kg, po twice daily administered 4 hrs before viral challenge measured on day 4 of viral infection; format: functional
Punta Toro virus [14] = experiment: Antiviral activity against 500 PFU Punta Toro virus Adames infected C57BL/6 mouse assessed as mean viral titer per 0.1 mL of serum at 30 mg/kg, po twice daily administered 4 hrs before viral challenge measured on day 3 of viral infection; format: functional; how it was run: as §1
Punta Toro virus [15] = experiment: Antiviral activity against 500 PFU Punta Toro virus Adames infected C57BL/6 mouse assessed as mean day of death at 50 mg/kg, po twice daily for 5 days administered 4 hrs before viral challenge; format: functional
How it was run: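 Groups of 15 mice (25–30 placebo) were inoculated subcutaneously with PTV. Drug in 0.4% carboxymethylcellulose was given by oral gavage twice daily.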

Punta Toro virus [16] = experiment: Antiviral activity against 5000 PFU Punta Toro virus Adames infected C57BL/6 mouse assessed as survival at 10 mg/kg, po twice daily for 5 days administered 24 hrs post viral challenge; format: functional
How it was run: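 PTV was inoculated subcutaneously into mice in groups of 15 (25–30 placebo). Dosing was by oral gavage twice daily for 5–7 days, with T-705 suspended in 0.4% CMC and ribavirin in saline. Remaining animals were observed 21–28 days for survival and day of death. Test doses had first been checked for tolerance in uninfected animals.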

Punta Toro virus [17] = experiment: Antiviral activity against Punta Toro virus Adames infected Syrian golden hamster assessed as inhibition of liver damage at 60 mg/kg, po twice daily administered 4 hrs before viral challenge measured on day 4 of viral infection; format: functional, organism-based; design: dose 60 mg/kg
Pichinde virus [18] = experiment: Antiviral activity against Pichinde virus An 4763 infected Syrian golden hamster assessed as mean serum ALT levels at 15 mg/kg, po twice daily for 7 days administered 4 hrs before viral-challenge measured on day 7 of viral infection; format: functional
Punta Toro virus [19] = experiment: Antiviral activity against Punta Toro virus Adames infected Syrian golden hamster assessed as mean day of death at 60 mg/kg, po twice daily for 6 days administered 4 hrs before viral challenge; format: functional
[20] = Cytotoxicity against african green monkey Vero cells after 7 to 8 days by neutral-red dye uptake assay; format: cell-based; conditions: chlorocebus sabaeus
How it was run: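 Subconfluent (50-70%) Vero cells received half-log drug dilutions without virus and were held at 37°C, 5% CO2 for 7-8 days. Cells were stained with 0.034% neutral red for 2 h, and the dye was extracted 30 min in ethanol with Sorenson's citrate buffer. Absorbance was read at 540 nm as % of untreated controls. CC50 was derived by regression.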

Pichinde virus [21] = experiment: Antiviral activity against Pichinde virus An 4763 infected Syrian golden hamster assessed as survival at 50 mg/kg, po twice daily for 7 days administered 24 hrs post viral-challenge; format: functional, organism-based; design: dose 50 mg/kg
Pichinde virus [22] = experiment: Antiviral activity against Pichinde virus An 4763 infected Syrian golden hamster assessed as animals with detectable virus level in serum at 40 mg/kg, po twice daily for 7 days administered 4 hrs before viral-challenge measured on day 7 of viral infection; format: functional

NC(=O)c1nc(F)cnc1O [FAVIPIRAVIR]
EC90 (Junin virus): 7 µM
log10CCID50 (Punta Toro virus [1]): <2.8
EC90 (Rift Valley fever virus): 6 µM
log10CCID50 (Punta Toro virus [2]): >6.9
Activity (Punta Toro virus [3]): 501 IU/L
log10CCID50 (Pichinde virus [4]): <5.3
Activity (Punta Toro virus [5]): 0%
log10CCID50 (Pichinde virus [6]): 7.7
Activity (Punta Toro virus [7]): 0%
log10CCID50 (Punta Toro virus [8]): <3.1
Activity (Punta Toro virus [9]): 69 IU/L
EC50 [10]: 261 µM
Activity (Punta Toro virus [11]): 0%
Activity (Punta Toro virus [12]): 100%
Activity (Punta Toro virus [13]): 100%
log10CCID50 (Punta Toro virus [14]): <5.2
Activity (Punta Toro virus [15]): >21 days
survival at 10 mg/kg (Punta Toro virus [16]): 40%
Activity (Punta Toro virus [17]): Active
Activity (Pichinde virus [18]): 1220 IU/L
Activity (Punta Toro virus [19]): 6 days

NC(=O)c1ncn([C@@H]2O[C@H](CO)[C@@H](O)[C@H]2O)n1 [RIBAVIRIN]
CC50 [20]: 156 µM
Activity (Pichinde virus [21]): Active
Activity (Pichinde virus [22]): 40%
